Test results as given in ChEMBL document CHEMBL1145212, “Fluorinated diaryl sulfides as serotonin transporter ligands: synthesis, structure-activity relationship study, and in vivo evaluation of fluorine-18-labeled compounds as PET imaging agents” (J Med Chem, 2005).

What was measured:
Rattus norvegicus [1] = test: Biodistribution of [18F]AFM in rat hypothalamus at 120 min postinjection in vivo; format: ADME, organism-based; settings: 2 h
Outline: (§1)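 Male Sprague-Dawley rats, three per group, given about 20 µCi of F-18 radioligand in saline by tail vein. Sacrificed by decapitation after CO₂ anaesthesia at 10, 30, 60, 90 or 120 min. Brain regions and blood removed, weighed and gamma-counted. %ID was decay-corrected and corrected for residual tail activity against F-18 standards, then converted to %ID/g; mean ± SD.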

Rattus norvegicus [2] = test: Biodistribution of [18F]AFM in rat frontal cortex at 10 min postinjection in vivo; format: ADME, organism-based
Outline: (§2)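 Male Sprague-Dawley rats, three per group, received ~20 µCi of the F-18 radioligand in saline by tail-vein injection. Rats were anesthetized with CO2 and decapitated at 10, 30, 60, 90 or 120 min. Blood and brain regions were weighed and gamma-counted. %ID/g was decay- and tail-residual-corrected against F-18 standards made from the injectate and reported as mean ± SD.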

Rattus norvegicus [3] = test: Biodistribution of [18F]AFM in rat frontal cortex at 60 min postinjection in vivo; format: ADME, organism-based; settings: 1 h; outline: as §2
Rattus norvegicus [4] = test: Biodistribution of [18F]AFM in rat frontal cortex at 90 min postinjection in vivo; format: ADME, organism-based; settings: 1.5 h; outline: as §2
Rattus norvegicus [5] = test: Biodistribution of [18F]AFM in rat frontal cortex at 120 min postinjection in vivo; format: ADME, organism-based; settings: 2 h; outline: as §2
Rattus norvegicus [6] = test: Biodistribution of [18F]AFM in rat blood at 120 min postinjection in vivo; format: ADME, organism-based; settings: 2 h; outline: as §2
Rattus norvegicus [7] = test: Biodistribution of [18F]AFM in rat striatum at 10 min postinjection in vivo; format: ADME, organism-based; outline: as §1
Rattus norvegicus [8] = test: Biodistribution of [18F]-AFM in rat striatum at 30 min postinjection in vivo; format: ADME, organism-based; settings: 0.5 h
Outline: (§3)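 Male Sprague-Dawley rats, three per time point, received the F-18 radioligand in saline (~20 µCi per rat at injection) by tail vein. Under CO2 anesthesia they were decapitated at 10, 30, 60, 90 or 120 min. Blood and dissected brain regions were weighed and gamma counted. Activity was decay-corrected, and injected dose was corrected for tail residual activity. Uptake was expressed as %ID/g versus injectate standards, mean ± SD.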

Rattus norvegicus [9] = test: Biodistribution of [18F]AFM in rat striatum at 90 min postinjection in vivo; format: ADME, organism-based; settings: 1.5 h
Outline: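 Male Sprague-Dawley rats (three per group) received ~20 µCi of the F-18-labeled ligand in saline by tail vein. They were anesthetized with CO₂ and decapitated at 10, 30, 60, 90 and 120 min. Striatum and other regions were weighed and gamma-counted. Values are decay- and tail-corrected %ID/g against standards made from the injection solution, reported as mean ± SD.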

Rattus norvegicus [10] = test: Biodistribution of [18F]AFM in rat thalamus at 10 min postinjection in vivo; format: ADME, organism-based
Rattus norvegicus [11] = test: Biodistribution of [18F]-AFM in rat thalamus at 30 min postinjection in vivo; format: ADME, organism-based; settings: 0.5 h; outline: as §3
Rattus norvegicus [12] = test: Biodistribution of [18F]AFM in rat thalamus at 60 min postinjection in vivo; format: ADME, organism-based; settings: 1 h
Rattus norvegicus [13] = test: Biodistribution of [18F]AFM in rat thalamus at 90 min postinjection in vivo; format: ADME, organism-based; settings: 1.5 h
Rattus norvegicus [14] = organism: Rattus norvegicus; test: Specific binding of [18F]AFA in thalamus of rat pretreated with compound 7d; n=3; format: functional
Rattus norvegicus [15] = organism: Rattus norvegicus; test: Specific binding of [18F]-AFA in hippocampus of rat pretreated with compound 7d; n=3; format: functional
Rattus norvegicus [16] = organism: Rattus norvegicus; test: Specific binding of [18F]AFA in frontal cortex of rat pretreated with compound 7d; n=3; format: functional
Rattus norvegicus [17] = test: Biodistribution of [18F]AFM in rat blood at 10 min postinjection in vivo; format: ADME, organism-based; outline: as §2
Rattus norvegicus [18] = test: Biodistribution of [18F]AFM in rat blood at 30 min postinjection in vivo; format: ADME, organism-based; settings: 0.5 h; outline: as §2
Rattus norvegicus [19] = test: Biodistribution of [18F]AFM in rat blood at 90 min postinjection in vivo; format: ADME, organism-based; settings: 1.5 h; outline: as §2
Rattus norvegicus [20] = test: Biodistribution of [18F]-AFM in rat striatum 60 min postinjection in vivo; format: ADME, organism-based; settings: 1 h; outline: as §3
Rattus norvegicus [21] = test: Biodistribution of [18F]-AFM in rat cerebellum at 10 min postinjection in vivo; format: ADME, organism-based; outline: as §3
Rattus norvegicus [22] = test: Biodistribution of [18F]AFM in rat cerebellum at 30 min postinjection in vivo; format: ADME, organism-based; settings: 0.5 h; outline: as §2
Rattus norvegicus [23] = test: Biodistribution of [18F]AFM in rat cerebellum at 60 min postinjection in vivo; format: ADME, organism-based; settings: 1 h; outline: as §2
Rattus norvegicus [24] = test: Biodistribution of [18F]AFM in rat cerebellum at 90 min postinjection in vivo; format: ADME, organism-based; settings: 1.5 h; outline: as §2
Rattus norvegicus [25] = test: Biodistribution of [18F]AFM in rat cerebellum at 120 min postinjection in vivo; format: ADME, organism-based; settings: 2 h; outline: as §2
Rattus norvegicus [26] = test: Biodistribution of [18F]AFM in rat hippocampus at 10 min postinjection in vivo; format: ADME, organism-based; outline: as §2
Rattus norvegicus [27] = test: Biodistribution of [18F]AFM in rat hippocampus at 30 min postinjection in vivo; format: ADME, organism-based; settings: 0.5 h; outline: as §2
Rattus norvegicus [28] = test: Biodistribution of [18F]-AFM in rat hippocampus at 60 min postinjection in vivo; format: ADME, organism-based; settings: 1 h; outline: as §3
Rattus norvegicus [29] = test: Biodistribution of [18F]AFM in rat hippocampus at 90 min postinjection in vivo; format: ADME, organism-based; settings: 1.5 h; outline: as §1
Rattus norvegicus [30] = test: Biodistribution of [18F]AFM in rat hippocampus at 120 min postinjection in vivo; format: ADME, organism-based; settings: 2 h; outline: as §2
Rattus norvegicus [31] = test: Biodistribution of [18F]AFM in rat hypothalamus at 10 min postinjection in vivo; format: ADME, organism-based; outline: as §1
Rattus norvegicus [32] = test: Biodistribution of [18F]AFM in rat hypothalamus at 30 min postinjection in vivo; format: ADME, organism-based; settings: 0.5 h; outline: as §1
Rattus norvegicus [33] = test: Biodistribution of [18F]AFM in rat hypothalamus at 60 min postinjection in vivo; format: ADME, organism-based; settings: 1 h; outline: as §1
Rattus norvegicus [34] = test: Biodistribution of [18F]AFM in rat hypothalamus at 90 min postinjection in vivo; format: ADME, organism-based; settings: 1.5 h; outline: as §1
Rattus norvegicus [35] = test: Biodistribution of [18F]-AFM in rat striatum at 120 min postinjection in vivo; format: ADME, organism-based; settings: 2 h; outline: as §3
Rattus norvegicus [36] = test: Biodistribution of [18F]AFM in rat thalamus at 120 min postinjection in vivo; format: ADME, organism-based; settings: 2 h
Rattus norvegicus [37] = organism: Rattus norvegicus; test: Specific binding of [18F]AFA in striatum of rat pretreated with compound 7d; n=3; format: functional
Rattus norvegicus [38] = organism: Rattus norvegicus; test: Specific binding of [18F]AFA in hypothalamus of rat pretreated with compound 7d; n=3; format: functional
Rattus norvegicus [39] = test: Biodistribution of [18F]AFM in rat blood at 60 min postinjection in vivo; format: ADME, organism-based; settings: 1 h; outline: as §2
Rattus norvegicus [40] = test: Biodistribution of [18F]AFM in rat frontal cortex at 30 min postinjection in vivo; format: ADME, organism-based; settings: 0.5 h; outline: as §2

CN(C)Cc1ccccc1Sc1ccc(C[18F])cc1N
Biodistribution (Rattus norvegicus [1]): 0.55 %ID/g
Biodistribution (Rattus norvegicus [2]): 0.82 %ID/g
Biodistribution (Rattus norvegicus [3]): 0.71 %ID/g
Biodistribution (Rattus norvegicus [4]): 0.52 %ID/g
Biodistribution (Rattus norvegicus [5]): 0.38 %ID/g
Biodistribution (Rattus norvegicus [6]): 0.04 %ID/g
Biodistribution (Rattus norvegicus [7]): 0.69 %ID/g
Biodistribution (Rattus norvegicus [8]): 0.83 %ID/g
Biodistribution (Rattus norvegicus [9]): 0.45 %ID/g
Biodistribution (Rattus norvegicus [10]): 0.72 %ID/g
Biodistribution (Rattus norvegicus [11]): 0.88 %ID/g
Biodistribution (Rattus norvegicus [12]): 0.67 %ID/g
Biodistribution (Rattus norvegicus [13]): 0.5 %ID/g
Specific binding (Rattus norvegicus [14]): 0.85 %ID/g
Specific binding (Rattus norvegicus [15]): 0.45 %ID/g
Specific binding (Rattus norvegicus [16]): 0.31 %ID/g
Biodistribution (Rattus norvegicus [17]): 0.37 %ID/g
Biodistribution (Rattus norvegicus [18]): 0.18 %ID/g
Biodistribution (Rattus norvegicus [19]): 0.08 %ID/g
Biodistribution (Rattus norvegicus [20]): 0.57 %ID/g
Biodistribution (Rattus norvegicus [21]): 0.33 %ID/g
Biodistribution (Rattus norvegicus [22]): 0.23 %ID/g
Biodistribution (Rattus norvegicus [23]): 0.13 %ID/g
Biodistribution (Rattus norvegicus [24]): 0.08 %ID/g
Biodistribution (Rattus norvegicus [25]): 0.07 %ID/g
Biodistribution (Rattus norvegicus [26]): 0.51 %ID/g
Biodistribution (Rattus norvegicus [27]): 0.64 %ID/g
Biodistribution (Rattus norvegicus [28]): 0.45 %ID/g
Biodistribution (Rattus norvegicus [29]): 0.36 %ID/g
Biodistribution (Rattus norvegicus [30]): 0.28 %ID/g
Biodistribution (Rattus norvegicus [31]): 0.7 %ID/g
Biodistribution (Rattus norvegicus [32]): 0.82 %ID/g
Biodistribution (Rattus norvegicus [33]): 0.71 %ID/g
Biodistribution (Rattus norvegicus [34]): 0.58 %ID/g
Biodistribution (Rattus norvegicus [35]): 0.42 %ID/g
Biodistribution (Rattus norvegicus [36]): 0.56 %ID/g
Specific binding (Rattus norvegicus [37]): 0.53
Specific binding (Rattus norvegicus [38]): 0.84
Biodistribution (Rattus norvegicus [39]): 0.1 %ID/g
Biodistribution (Rattus norvegicus [40]): 0.99 %ID/g
